Assays:
[1] = molecular target: Indoleamine 2,3-dioxygenase 1 (Homo sapiens, UniProt P14902); experiment: Inhibition of recombinant human IDO1 assessed as reduction in kynurenine formation using L-tryptophan as substrate incubated for 45 mins by microplate reader assay
[2] = molecular target: Tryptophan 2,3-dioxygenase (Homo sapiens, UniProt P48775); experiment: Inhibition of recombinant human TDO assessed as reduction in kynurenine formation using L-tryptophan as substrate incubated for 45 mins by microplate reader assay
Procedure, shortened: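 Purified recombinant human TDO (0.05 μM) in 100 mM potassium phosphate pH 6.5 with 40 mM neutralized ascorbate, 200 μg/mL catalase, 20 μM methylene blue, L-Trp substrate and compound; 37 °C, 45 min. Stopped with 30% TCA, 65 °C 15 min, then 2% p-dimethylaminobenzaldehyde in acetic acid; absorbance 490 nm; IC50 by curve fitting.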

Sequence of Indoleamine 2,3-dioxygenase 1 (P14902 whole entry): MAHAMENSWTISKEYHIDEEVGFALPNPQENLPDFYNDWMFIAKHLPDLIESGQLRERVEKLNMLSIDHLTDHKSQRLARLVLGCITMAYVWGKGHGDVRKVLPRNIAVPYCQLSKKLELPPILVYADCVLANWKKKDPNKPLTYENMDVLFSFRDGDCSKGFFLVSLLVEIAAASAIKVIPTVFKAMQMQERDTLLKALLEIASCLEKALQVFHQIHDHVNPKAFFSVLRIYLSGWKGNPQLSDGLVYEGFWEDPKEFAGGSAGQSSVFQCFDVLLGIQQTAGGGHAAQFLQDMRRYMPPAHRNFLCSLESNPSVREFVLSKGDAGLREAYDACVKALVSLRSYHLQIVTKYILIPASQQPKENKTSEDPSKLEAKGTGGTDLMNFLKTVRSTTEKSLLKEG
Sequence of Tryptophan 2,3-dioxygenase (P48775 whole entry): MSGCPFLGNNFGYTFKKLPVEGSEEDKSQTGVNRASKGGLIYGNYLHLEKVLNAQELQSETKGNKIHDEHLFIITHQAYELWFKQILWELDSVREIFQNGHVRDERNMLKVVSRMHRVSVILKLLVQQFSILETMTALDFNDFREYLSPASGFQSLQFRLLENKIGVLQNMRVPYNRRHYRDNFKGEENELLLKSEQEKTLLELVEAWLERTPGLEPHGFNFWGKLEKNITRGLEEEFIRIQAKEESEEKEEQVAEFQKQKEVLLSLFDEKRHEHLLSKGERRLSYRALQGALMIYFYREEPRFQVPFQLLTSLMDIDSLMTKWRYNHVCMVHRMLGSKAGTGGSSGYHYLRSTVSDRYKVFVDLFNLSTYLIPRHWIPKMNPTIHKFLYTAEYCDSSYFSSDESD

SMILES | IC50 [1] | IC50 [2]
O=C(O)c1cc2c(Nc3ccc(F)c(OC(F)(F)F)c3)ccc(F)c2[nH]1 | 16.3 µM | 16.5 µM
COc1cc(Nc2ccc(F)c3[nH]c(C(=O)O)cc23)cc(OC)c1OC | 22.2 µM | 23.3 µM
COc1ccc(Nc2cc(NC(C)=O)cc3[nH]c(C(=O)O)cc23)cc1 | 1.71 µM | 3.01 µM
CC(=O)Nc1cc(Nc2ccc(OC(F)(F)F)cc2)c2cc(C(=O)O)[nH]c2c1 | 23.7 µM | 5.71 µM
O=C(O)c1cc2c(Nc3ccc(F)c(Br)c3)ccc(F)c2[nH]1 | 9.93 µM | 10.5 µM
CC(=O)Nc1cc(Nc2ccc(F)c(C3CC3)c2)c2cc(C(=O)O)[nH]c2c1 | 2.95 µM | 5.45 µM
O=C(O)c1cc2c(Nc3ccc(F)c(Cl)c3)cccc2[nH]1 | > 100 µM | 
O=C(O)c1cc2c(Nc3ccc(F)c(Cl)c3)cc(Cl)cc2[nH]1 | > 100 µM | 
CCNc1cc(Nc2ccc(F)c(Cl)c2)c2cc(C(=O)O)[nH]c2c1 | 1.75 µM | 3.53 µM
Cc1ccc(Nc2ccc(F)c(Cl)c2)c2cc(C(=O)O)[nH]c12 | > 100 µM | 
O=C(O)c1cc2c(NCc3ccc(F)c(Cl)c3)ccc(F)c2[nH]1 | > 100 µM | 
CCNC1=C/C(=N\c2ccc(F)c(Cl)c2)c2cc(C(=O)O)[nH]c2C1=O | 0.018 µM | 0.025 µM
O=C(Nc1ccc(F)c(Cl)c1)Nc1ccc(F)c2[nH]c(C(=O)O)cc12 | > 100 µM | 
CC(=O)Nc1cc(Nc2ccc(C(F)(F)F)cc2)c2cc(C(=O)O)[nH]c2c1 | 55.5 µM | 23.2 µM
COc1cc(Nc2ccc(F)c(Cl)c2)c2cc(C(=O)O)[nH]c2c1 | > 100 µM | 
O=C(O)c1cc2c(Nc3ccc(OC(F)(F)F)c(Cl)c3)ccc(F)c2[nH]1 | > 100 µM | 
COc1cc(Nc2ccc(F)c3[nH]c(C(=O)O)cc23)ccc1F | 54.4 µM | 31.4 µM
CCOc1cc(Nc2cc(NC(C)=O)cc3[nH]c(C(=O)O)cc23)ccc1F | 2.2 µM | 5.13 µM
OCc1cc2c(Nc3ccc(F)c(Cl)c3)ccc(F)c2[nH]1 | > 100 µM | 
N#Cc1ccc(Nc2ccc(F)c(Cl)c2)c2cc(C(=O)O)[nH]c12 | > 100 µM | 
Cc1cc(Nc2ccc(F)c(Cl)c2)c2cc(C(=O)O)n(C)c2c1 | > 100 µM | 
CC(=O)Nc1cc(Nc2ccc(F)c(OCC(F)(F)F)c2)c2cc(C(=O)O)[nH]c2c1 | 4.62 µM | 9.63 µM
O=C(Cc1ccc(F)c(Cl)c1)Nc1ccc(F)c2[nH]c(C(=O)O)cc12 | > 100 µM | 

SMILES | IC50 [1] | IC50 [2]
CC(=O)Nc1cc(Nc2ccc(F)c(Cl)c2)c2cc(C(=O)O)[nH]c2c1 | 8.4 µM | 8.48 µM
O=C(O)c1cc2c(Nc3ccc(F)c(Cl)c3)ccc([N+](=O)[O-])c2[nH]1 | > 100 µM | 
CC(=O)Nc1cc(Nc2ccc(F)c(C)c2)c2cc(C(=O)O)[nH]c2c1 | 1.83 µM | 1.7 µM
COc1ccc(C(=O)O)c(Nc2ccc(F)c3[nH]c(C(=O)O)cc23)c1 | > 100 µM | 
COc1ccc(Nc2cc(NC(C)=O)cc3[nH]c(C(=O)O)cc23)cn1 | 3.41 µM | 3.62 µM
CC(=O)Nc1cc(Nc2ccc(F)c(F)c2)c2cc(C(=O)O)[nH]c2c1 | 1.17 µM | 1.55 µM
CC(=O)Nc1cc(Nc2ccc(F)nc2)c2cc(C(=O)O)[nH]c2c1 | 38.5 µM | 46.1 µM
N#Cc1cc2c(Nc3ccc(F)c(Cl)c3)ccc(F)c2[nH]1 | > 100 µM | 
Cc1cc(Nc2ccc(F)c(Cl)c2)c2cc(C(=O)O)[nH]c2c1 | 35.6 µM | 22.5 µM
O=C(O)c1cc2c(Nc3ccc(F)c(Cl)c3)cc(F)cc2[nH]1 | > 100 µM | 
O=C(O)c1cc2c(Nc3ccc(F)c(Cl)c3)cc([N+](=O)[O-])cc2[nH]1 | > 100 µM | > 100 µM
O=C(O)c1cc2c(Nc3ccc(F)c4[nH]c(C(=O)O)cc34)ccc(F)c2[nH]1 | 2.72 µM | 3.48 µM
O[C@H](C[C@H]1c2c(F)cccc2-c2cncn21)[C@H]1CC[C@H](O)CC1 [NAVOXIMOD] |  | 0.8 µM
N#Cc1cc(Nc2ccc(F)c3[nH]c(C(=O)O)cc23)ccc1F | > 100 µM | 
CC(=O)Nc1cc(Nc2ccc(F)c(Oc3ccccc3)c2)c2cc(C(=O)O)[nH]c2c1 | 5.83 µM | 1.44 µM
CC(=O)Nc1cc(Nc2cccc3[nH]ncc23)c2cc(C(=O)O)[nH]c2c1 | 7.52 µM | 6.78 µM
CC(=O)Nc1cc(Nc2ccc(F)c(Cl)c2)c2cc(C(=O)O)sc2c1 | > 100 µM | 
N#Cc1cc(Nc2ccc(F)c(Cl)c2)c2cc(C(=O)O)[nH]c2c1 | > 100 µM | > 100 µM
O=C(O)c1cc2c(Sc3ccc(F)c(Cl)c3)ccc(F)c2[nH]1 | > 100 µM | 
O=C(O)c1cc2c(Nc3ccc(F)c(Cl)c3)ccc(F)c2[nH]1 | 40.7 µM | 99.2 µM
Fc1ccc(Nc2ccc(F)c3[nH]ccc23)cc1Cl | > 100 µM | 
CC(=O)Nc1cc(Nc2ccc(F)c(OCC3CC3)c2)c2cc(C(=O)O)[nH]c2c1 | 3.11 µM | 4.09 µM
NC(=O)c1cc2c(Nc3ccc(F)c(Cl)c3)ccc(F)c2[nH]1 | > 100 µM | 

SMILES | IC50 [1] | IC50 [2]
COc1cc(Nc2cc(NC(C)=O)cc3[nH]c(C(=O)O)cc23)ccc1F | 1.23 µM | 2.49 µM
O=C(O)c1cc2c(C(=O)Nc3ccc(F)c(Cl)c3)ccc(F)c2[nH]1 | > 100 µM | 
COc1cc(Cl)cc(Nc2ccc(F)c3[nH]c(C(=O)O)cc23)c1 | > 100 µM | 
CC(=O)Nc1ccc(Nc2ccc(F)c(Cl)c2)c2cc(C(=O)O)[nH]c12 | > 100 µM | 
CC(=O)Nc1cc(Nc2ccc(F)cc2)c2cc(C(=O)O)[nH]c2c1 | 5.28 µM | 7.69 µM
O=C(Nc1ccc(F)c2[nH]c(C(=O)O)cc12)c1ccc(F)c(Cl)c1 | > 100 µM | 
O=C(O)c1cc2c(Nc3ccc(F)c(Cl)c3)ccc(Cl)c2[nH]1 | > 100 µM | 
N/C(=N\O)c1cc2c(Nc3ccc(F)c(Cl)c3)ccc(F)c2[nH]1 | > 100 µM | 
O=C(NO)c1cc2c(Nc3ccc(F)c(Cl)c3)ccc(F)c2[nH]1 | > 100 µM | 
COc1cc(Nc2ccc(F)c3[nH]c(C(=O)O)cc23)cc(C(F)(F)F)c1 | > 100 µM | 
O=C(O)c1cc2c(Nc3ccc(F)c(F)c3)ccc(F)c2[nH]1 | > 100 µM | 
O=C(O)c1cc2c(Nc3ccc(Cl)c(Cl)c3)ccc(F)c2[nH]1 | > 100 µM | 
O=C(O)c1cc2c(Nc3ccc(C(F)(F)F)c(Cl)c3)ccc(F)c2[nH]1 | > 100 µM | 
CCCOc1cc(Nc2cc(NC(C)=O)cc3[nH]c(C(=O)O)cc23)ccc1F | 1.48 µM | 4.46 µM
Cc1cc2c(Nc3ccc(F)c(Cl)c3)ccc(F)c2[nH]1 | > 100 µM | 
CC(=O)Nc1cc(Nc2ccc(F)c(-c3ccsc3)c2)c2cc(C(=O)O)[nH]c2c1 | 3.89 µM | 2.53 µM
COc1ccc(Nc2cc(NC(C)=O)cc3[nH]c(C(=O)O)cc23)nc1 | 4.73 µM | 5.27 µM
COc1ccc(Nc2ccc(F)c(Cl)c2)c2cc(C(=O)O)[nH]c12 | 32.4 µM | 19.5 µM
O=C(O)c1cc2c(Nc3cc(Br)ccc3F)ccc(F)c2[nH]1 | 28.1 µM | 41.4 µM
O=C(O)c1cc2c(Nc3cccc4[nH]ccc34)ccc(F)c2[nH]1 | > 100 µM | 
COc1ccc(Nc2ccc(F)c3[nH]c(C(=O)O)cc23)cc1Cl | > 100 µM | 
O=C(O)c1cc2c(Nc3ccc(F)c4[nH]ccc34)ccc(F)c2[nH]1 | > 100 µM | 
Cn1c(C(=O)O)cc2c(Nc3ccc(F)c(Cl)c3)ccc(F)c21 | > 100 µM | 
